Data taken from ChEMBL document CHEMBL1165965, “Synthesis and structure-activity relationships of 1,2,3,4-tetrahydropyrido[2,3-b]pyrazines as potent and selective inhibitors of the anaplastic lymphoma kinase” (Bioorg Med Chem, 2010).

Tests used:
[1] = biological target: Death-associated protein kinase 1 (Homo sapiens) (UniProt P53355); experiment: Inhibition of DAPK1 at 1 uM
Summary of the method: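 Single-concentration screen using Ambit Bioscience KINOMEscan technology across a panel of 250–400 kinases. Per-kinase inhibition from this screen was summarized as S(90), the fraction of kinases inhibited by more than 90%.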

[2] = biological target: T1, Serine/threonine-protein kinase BRSK1 (Homo sapiens) (UniProt Q8TDC3); experiment: Inhibition of BRSK1 at 1 uM
T1 sequence (whole entry): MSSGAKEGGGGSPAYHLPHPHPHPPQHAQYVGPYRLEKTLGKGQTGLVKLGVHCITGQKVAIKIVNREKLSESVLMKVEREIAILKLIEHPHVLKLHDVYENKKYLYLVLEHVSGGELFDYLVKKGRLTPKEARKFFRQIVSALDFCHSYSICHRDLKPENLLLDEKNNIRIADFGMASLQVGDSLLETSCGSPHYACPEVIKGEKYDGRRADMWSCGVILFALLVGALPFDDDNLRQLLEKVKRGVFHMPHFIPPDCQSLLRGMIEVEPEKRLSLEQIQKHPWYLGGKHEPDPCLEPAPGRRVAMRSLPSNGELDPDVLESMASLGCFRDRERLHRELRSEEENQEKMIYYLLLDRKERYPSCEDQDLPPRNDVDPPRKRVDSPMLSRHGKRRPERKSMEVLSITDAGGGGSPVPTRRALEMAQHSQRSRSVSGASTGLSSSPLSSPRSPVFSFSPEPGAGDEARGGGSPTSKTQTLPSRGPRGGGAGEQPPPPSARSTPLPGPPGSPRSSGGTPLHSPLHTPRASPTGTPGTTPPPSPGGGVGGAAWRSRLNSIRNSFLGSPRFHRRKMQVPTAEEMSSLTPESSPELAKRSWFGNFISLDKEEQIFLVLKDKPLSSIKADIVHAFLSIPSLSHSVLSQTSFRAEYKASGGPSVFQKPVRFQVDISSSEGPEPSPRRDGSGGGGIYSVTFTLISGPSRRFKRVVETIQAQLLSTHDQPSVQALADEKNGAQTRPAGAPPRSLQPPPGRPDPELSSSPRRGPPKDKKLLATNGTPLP
Summary of the method: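 Ambit KINOMEscan screen at a single concentration across a 250–400 kinase panel, recorded as percent inhibition. Selectivity was expressed as S(90), the fraction of kinases inhibited >90%.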

[3] = biological target: T2, Serine/threonine-protein kinase Nek2 (Homo sapiens) (UniProt P51955); experiment: Inhibition of NEK2 at 1 uM
T2 sequence (whole entry): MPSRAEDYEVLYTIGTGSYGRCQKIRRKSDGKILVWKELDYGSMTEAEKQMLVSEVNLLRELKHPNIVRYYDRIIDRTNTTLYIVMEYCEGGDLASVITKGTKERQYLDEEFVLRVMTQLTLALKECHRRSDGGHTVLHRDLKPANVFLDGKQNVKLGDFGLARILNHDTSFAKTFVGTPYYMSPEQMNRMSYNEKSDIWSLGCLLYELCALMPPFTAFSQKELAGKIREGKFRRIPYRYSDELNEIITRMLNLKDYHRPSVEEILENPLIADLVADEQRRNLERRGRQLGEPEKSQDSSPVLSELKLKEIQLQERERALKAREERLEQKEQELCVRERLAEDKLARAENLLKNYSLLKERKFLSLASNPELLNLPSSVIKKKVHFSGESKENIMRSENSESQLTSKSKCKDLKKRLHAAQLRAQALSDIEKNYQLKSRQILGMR

[4] = biological target: T3, Serine/threonine-protein kinase ULK2 (Homo sapiens) (UniProt Q8IYT8); experiment: Inhibition of ULK2 at 1 uM
T3 sequence (whole entry): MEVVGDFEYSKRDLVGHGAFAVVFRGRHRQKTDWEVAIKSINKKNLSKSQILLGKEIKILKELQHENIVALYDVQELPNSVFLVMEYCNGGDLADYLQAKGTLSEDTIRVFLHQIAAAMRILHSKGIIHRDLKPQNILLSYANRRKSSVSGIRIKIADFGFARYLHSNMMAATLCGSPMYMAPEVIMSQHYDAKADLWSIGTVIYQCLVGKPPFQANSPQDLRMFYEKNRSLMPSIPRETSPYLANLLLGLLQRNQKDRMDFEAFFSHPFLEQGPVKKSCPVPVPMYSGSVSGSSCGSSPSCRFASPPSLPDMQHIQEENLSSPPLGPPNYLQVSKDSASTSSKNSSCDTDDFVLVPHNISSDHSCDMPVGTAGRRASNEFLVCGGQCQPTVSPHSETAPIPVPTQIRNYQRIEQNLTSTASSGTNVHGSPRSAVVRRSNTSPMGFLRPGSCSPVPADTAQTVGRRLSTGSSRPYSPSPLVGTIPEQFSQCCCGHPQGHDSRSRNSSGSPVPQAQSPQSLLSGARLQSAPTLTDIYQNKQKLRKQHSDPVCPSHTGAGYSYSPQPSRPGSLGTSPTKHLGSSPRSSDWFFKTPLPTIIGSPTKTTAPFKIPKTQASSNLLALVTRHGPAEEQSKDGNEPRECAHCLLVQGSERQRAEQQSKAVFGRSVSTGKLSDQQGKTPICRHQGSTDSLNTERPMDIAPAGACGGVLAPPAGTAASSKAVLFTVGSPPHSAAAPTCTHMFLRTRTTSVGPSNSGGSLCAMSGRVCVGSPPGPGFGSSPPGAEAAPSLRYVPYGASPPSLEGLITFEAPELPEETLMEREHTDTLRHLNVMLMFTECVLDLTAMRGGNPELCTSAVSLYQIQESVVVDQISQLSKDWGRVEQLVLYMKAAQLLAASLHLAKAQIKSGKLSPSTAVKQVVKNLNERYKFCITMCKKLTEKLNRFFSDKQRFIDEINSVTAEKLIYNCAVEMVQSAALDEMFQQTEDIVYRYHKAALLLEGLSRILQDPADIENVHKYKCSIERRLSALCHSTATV

[5] = biological target: Non-receptor tyrosine-protein kinase TYK2 (Homo sapiens) (UniProt P29597); experiment: Inhibition of TYK2 JH2 pseudokinase domain at 1 uM
Chain of Non-receptor tyrosine-protein kinase TYK2 (Homo sapiens) (P29597 whole entry, the tested form may be a part): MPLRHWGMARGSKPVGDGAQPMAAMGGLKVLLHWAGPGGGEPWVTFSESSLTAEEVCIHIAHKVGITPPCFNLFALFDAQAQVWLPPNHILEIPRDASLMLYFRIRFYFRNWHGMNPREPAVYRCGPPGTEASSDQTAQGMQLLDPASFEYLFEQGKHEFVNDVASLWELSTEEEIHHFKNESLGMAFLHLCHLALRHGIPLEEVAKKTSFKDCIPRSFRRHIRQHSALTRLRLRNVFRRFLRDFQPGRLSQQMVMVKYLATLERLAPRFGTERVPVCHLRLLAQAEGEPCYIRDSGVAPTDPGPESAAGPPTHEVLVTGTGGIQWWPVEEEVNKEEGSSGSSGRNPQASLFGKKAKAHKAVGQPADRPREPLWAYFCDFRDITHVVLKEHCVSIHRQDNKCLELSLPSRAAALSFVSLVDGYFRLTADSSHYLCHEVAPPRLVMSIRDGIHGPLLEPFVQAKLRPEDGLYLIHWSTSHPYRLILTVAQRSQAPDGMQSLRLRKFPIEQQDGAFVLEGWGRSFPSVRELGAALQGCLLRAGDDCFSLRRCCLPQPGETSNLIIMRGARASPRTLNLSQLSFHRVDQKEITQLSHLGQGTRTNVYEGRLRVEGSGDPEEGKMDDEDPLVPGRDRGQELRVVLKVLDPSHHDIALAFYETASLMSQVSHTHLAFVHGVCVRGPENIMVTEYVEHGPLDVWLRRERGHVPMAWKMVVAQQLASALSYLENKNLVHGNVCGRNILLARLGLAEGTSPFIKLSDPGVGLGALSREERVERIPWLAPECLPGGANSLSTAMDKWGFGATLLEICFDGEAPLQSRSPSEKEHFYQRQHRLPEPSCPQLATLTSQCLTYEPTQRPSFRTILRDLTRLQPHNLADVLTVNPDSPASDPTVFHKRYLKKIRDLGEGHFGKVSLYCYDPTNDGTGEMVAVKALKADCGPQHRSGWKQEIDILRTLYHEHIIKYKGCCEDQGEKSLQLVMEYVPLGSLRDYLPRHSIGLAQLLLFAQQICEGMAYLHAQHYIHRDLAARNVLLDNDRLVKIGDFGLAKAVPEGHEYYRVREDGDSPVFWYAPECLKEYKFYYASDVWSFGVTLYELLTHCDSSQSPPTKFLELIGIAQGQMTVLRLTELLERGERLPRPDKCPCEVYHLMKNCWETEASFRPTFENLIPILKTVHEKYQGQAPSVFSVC

[6] = biological target: Serine/threonine-protein kinase PAK 4 (Homo sapiens) (UniProt O96013); experiment: Inhibition of PAK4 at 1 uM
Chain of Serine/threonine-protein kinase PAK 4 (Homo sapiens) (O96013 whole entry, looked up): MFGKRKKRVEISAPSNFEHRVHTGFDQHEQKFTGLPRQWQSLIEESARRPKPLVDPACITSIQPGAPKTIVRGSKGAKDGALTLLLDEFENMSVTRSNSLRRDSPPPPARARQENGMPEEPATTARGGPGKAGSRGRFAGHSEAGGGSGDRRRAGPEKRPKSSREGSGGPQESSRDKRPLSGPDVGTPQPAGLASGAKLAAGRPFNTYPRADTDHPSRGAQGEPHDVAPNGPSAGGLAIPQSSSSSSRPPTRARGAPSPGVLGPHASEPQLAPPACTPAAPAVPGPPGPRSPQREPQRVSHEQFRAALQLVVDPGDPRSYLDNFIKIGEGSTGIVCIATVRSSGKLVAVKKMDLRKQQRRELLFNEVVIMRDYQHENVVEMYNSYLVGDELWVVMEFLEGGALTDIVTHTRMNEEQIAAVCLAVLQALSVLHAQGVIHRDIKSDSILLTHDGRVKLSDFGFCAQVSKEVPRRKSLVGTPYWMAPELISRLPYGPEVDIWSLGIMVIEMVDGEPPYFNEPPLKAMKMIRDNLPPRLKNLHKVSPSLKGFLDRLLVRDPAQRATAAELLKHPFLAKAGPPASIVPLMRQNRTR

Chain of Death-associated protein kinase 1 (Homo sapiens) (P53355 whole entry, looked up): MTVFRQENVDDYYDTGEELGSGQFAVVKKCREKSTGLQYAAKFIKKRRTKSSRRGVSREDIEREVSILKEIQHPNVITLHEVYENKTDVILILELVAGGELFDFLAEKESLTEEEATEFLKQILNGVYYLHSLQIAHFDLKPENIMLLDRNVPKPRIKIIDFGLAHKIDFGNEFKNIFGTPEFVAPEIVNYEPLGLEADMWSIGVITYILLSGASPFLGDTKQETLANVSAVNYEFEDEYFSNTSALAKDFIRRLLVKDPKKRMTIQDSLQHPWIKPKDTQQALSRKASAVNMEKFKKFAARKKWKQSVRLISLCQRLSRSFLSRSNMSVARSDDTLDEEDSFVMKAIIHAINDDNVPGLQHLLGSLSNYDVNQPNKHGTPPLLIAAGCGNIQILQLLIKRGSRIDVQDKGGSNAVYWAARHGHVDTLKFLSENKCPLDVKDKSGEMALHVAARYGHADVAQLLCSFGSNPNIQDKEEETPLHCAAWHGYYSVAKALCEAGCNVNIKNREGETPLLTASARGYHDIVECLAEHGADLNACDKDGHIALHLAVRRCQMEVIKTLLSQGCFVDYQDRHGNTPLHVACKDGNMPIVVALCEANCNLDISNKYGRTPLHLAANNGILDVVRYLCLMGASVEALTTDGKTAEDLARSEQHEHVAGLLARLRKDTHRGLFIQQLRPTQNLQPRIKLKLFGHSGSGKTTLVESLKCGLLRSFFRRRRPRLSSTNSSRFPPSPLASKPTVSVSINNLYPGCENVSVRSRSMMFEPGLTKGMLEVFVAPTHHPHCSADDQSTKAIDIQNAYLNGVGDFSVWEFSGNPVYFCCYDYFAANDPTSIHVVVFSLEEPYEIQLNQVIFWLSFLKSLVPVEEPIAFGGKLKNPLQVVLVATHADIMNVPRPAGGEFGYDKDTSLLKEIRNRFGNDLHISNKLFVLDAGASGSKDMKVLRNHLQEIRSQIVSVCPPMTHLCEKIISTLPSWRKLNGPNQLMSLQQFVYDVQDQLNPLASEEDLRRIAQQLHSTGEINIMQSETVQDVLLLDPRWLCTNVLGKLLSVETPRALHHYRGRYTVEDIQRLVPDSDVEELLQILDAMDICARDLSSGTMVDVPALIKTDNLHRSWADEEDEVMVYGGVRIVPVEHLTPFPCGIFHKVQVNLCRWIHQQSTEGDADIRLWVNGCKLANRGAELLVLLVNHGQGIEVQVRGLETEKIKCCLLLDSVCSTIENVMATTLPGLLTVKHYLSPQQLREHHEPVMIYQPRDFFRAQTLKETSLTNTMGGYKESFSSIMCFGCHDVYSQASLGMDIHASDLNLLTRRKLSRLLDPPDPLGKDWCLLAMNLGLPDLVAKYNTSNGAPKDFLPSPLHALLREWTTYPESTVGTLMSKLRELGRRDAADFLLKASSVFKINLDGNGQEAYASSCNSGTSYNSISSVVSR

Compound	inhibition [1]	inhibition [2]	inhibition [3]	inhibition [4]	inhibition [5]	inhibition [6]
CN1CCN(c2ccc(-c3cnc4c(c3)N(Cc3cc(Cl)ccc3Cl)CCN4)cn2)CC1	< 50%	< 50%	< 50%	< 50%	< 50%	< 50%
CN1CCN(c2ccc(-c3cnc4c(c3)N(Cc3cc(Cl)ccc3C(F)(F)F)CCN4)cn2)CC1	< 50%	< 50%	< 50%	< 50%	< 50%	< 50%
CN1CCN(c2ccc(-c3cnc4c(c3)N(Cc3c(F)ccc(F)c3Cl)CCN4)cn2)CC1	< 50%	< 50%	< 50%	< 50%	< 50%	< 50%
O=C(c1ccc(-c2cnc3c(c2)N(Cc2cc(Cl)ccc2C(F)(F)F)CCN3)cc1)N1CCC(N2CCCC2)CC1	< 50%	< 50%	< 50%	–	–	< 50%
COC1CCN(C(=O)c2ccc(-c3cnc4c(c3)N(Cc3cc(Cl)ccc3C(F)(F)F)CCN4)cc2)CC1	< 50%	< 50%	< 50%	–	–	< 50%
FC(F)(F)c1ccc(Cl)cc1CN1CCNc2ncc(-c3ccnc(N4CCNCC4)c3)cc21	< 50%	< 50%	< 50%	78%	< 50%	< 50%
CN1CCN(c2ccc(-c3cnc4c(c3)N(Cc3cc(F)ccc3F)CCN4)cn2)CC1	< 50%	< 50%	< 50%	< 50%	< 50%	< 50%
O=C(c1ccc(-c2cnc3c(c2)N(Cc2cc(Cl)ccc2C(F)(F)F)CCN3)cc1)N1CCCCC1	< 50%	< 50%	< 50%	–	–	< 50%
CC(=O)N1CCN(c2cc(-c3cnc4c(c3)N(Cc3cc(Cl)ccc3C(F)(F)F)CCN4)ccn2)CC1	< 50%	< 50%	< 50%	< 50%	< 50%	< 50%
O=C(O)c1ccc(-c2cnc3c(c2)N(Cc2cc(Cl)ccc2C(F)(F)F)CCN3)cc1	< 50%	< 50%	< 50%	–	–	< 50%
